Test results from ChEMBL document CHEMBL1149652, “Synthesis and structure-activity relationship study of cytotoxic germanicane- and lupane-type 3beta-O-monodesmosidic saponins starting from betulin” (Bioorg Med Chem, 2007).

How the values were obtained:
A549 = test: Cytotoxicity against human A549 cells assessed as cell viability after 48 hrs; type: functional, cell-based; settings: A549, 48 h
Summary of the method: (§1)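 Cells from ATCC grown in MEM with Earle's salts, L-glutamine, 10% FBS, vitamins, essential amino acids, sodium pyruvate, penicillin/streptomycin, 37 °C, 5% CO2. Exponentially growing cells seeded at 5 × 10^3 per well, adhered 16 h, then exposed 48 h to increasing concentrations from DMSO stocks (final DMSO 0.5% v/v). Resazurin fluorescence read (ex 530/em 590 nm), blank-subtracted, expressed as survival versus control wells. IC50 given as mean ± standard deviation, three experiments in triplicate.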

DLD-1 = test: Cytotoxicity against human DLD1 cells assessed as cell viability after 48 hrs; type: functional, cell-based; settings: DLD-1, 48 h; summary of the method: as §1
[1] = Cytotoxicity against human WS1 cells assessed as cell viability after 48 hrs; type: cell-based; settings: WS1, 48 h; summary of the method: as §1

| SMILES | IC50 (A549) [µM] | IC50 (DLD-1) [µM] | IC50 [1] [µM] |
| --- | --- | --- | --- |
| CC1(C)CC[C@]23CC[C@]4(C)[C@H](CC[C@@H]5[C@@]6(C)CC[C@H](O[C@@H]7O[C@H](CO)[C@@H](O)[C@H](O)[C@H]7O)C(C)(C)[C@@H]6CC[C@]54C)[C@H]2[C@@H]1OC3=O | > 75 | > 75 | > 75 |
| C=C(C)[C@@H]1CC[C@]2(CO)CC[C@]3(C)[C@H](CC[C@@H]4[C@@]5(C)CC[C@H](O[C@@H]6OC[C@@H](O)[C@H](O)[C@H]6O)C(C)(C)[C@@H]5CC[C@]43C)[C@@H]12 | > 75 | > 75 | > 75 |
| C=C(C)[C@@H]1CC[C@]2(CO)CC[C@]3(C)[C@H](CC[C@@H]4[C@@]5(C)CC[C@H](O[C@@H]6O[C@H](CO)[C@H](O)[C@H](O)[C@H]6O)C(C)(C)[C@@H]5CC[C@]43C)[C@@H]12 | > 75 | > 75 | > 75 |
| CC1(C)CC[C@]23CC[C@]4(C)[C@H](CC[C@@H]5[C@@]6(C)CC[C@H](O[C@H]7O[C@H](CO)[C@@H](O)[C@H](O)[C@@H]7O)C(C)(C)[C@@H]6CC[C@]54C)[C@H]2[C@@H]1OC3=O | > 75 | > 75 | > 75 |
| C=C(C)[C@@H]1CC[C@]2(C(=O)O)CC[C@]3(C)[C@H](CC[C@@H]4[C@@]5(C)CC[C@H](O[C@@H]6O[C@H](CO)[C@@H](O)[C@H](O)[C@H]6O)C(C)(C)[C@@H]5CC[C@]43C)[C@@H]12 | > 75 |  |  |
| C=C(C)[C@@H]1CC[C@]2(C(=O)O)CC[C@]3(C)[C@H](CC[C@@H]4[C@@]5(C)CC[C@H](OC(C)=O)C(C)(C)[C@@H]5CC[C@]43C)[C@@H]12 | 18 | 20 | 57 |
| C=C(C)[C@@H]1CC[C@]2(CO)CC[C@]3(C)[C@H](CC[C@@H]4[C@@]5(C)CC[C@H](O[C@H]6O[C@H](CO)[C@@H](O)[C@H](O)[C@@H]6O)C(C)(C)[C@@H]5CC[C@]43C)[C@@H]12 | 7.3 | 10.1 | 5.1 |
| C[C@@H]1O[C@H](O[C@H]2CC[C@]3(C)[C@H]4CC[C@@H]5[C@H]6[C@@H]7OC[C@@]6(CCC7(C)C)CC[C@@]5(C)[C@]4(C)CC[C@H]3C2(C)C)[C@@H](O)[C@@H](O)[C@@H]1O | > 75 | > 75 | > 75 |
| C=C(C)[C@@H]1CC[C@]2(CO)CC[C@]3(C)[C@H](CC[C@@H]4[C@@]5(C)CC[C@H](O[C@@H]6O[C@H](CO)[C@@H](O)[C@H](O)[C@H]6O)C(C)(C)[C@@H]5CC[C@]43C)[C@@H]12 | > 75 | > 75 | > 75 |
| C=C(C)[C@@H]1CC[C@]2(C(=O)O)CC[C@]3(C)[C@H](CC[C@@H]4[C@@]5(C)CC[C@H](O[C@@H]6O[C@H](CO)[C@H](O)[C@H](O)[C@H]6O)C(C)(C)[C@@H]5CC[C@]43C)[C@@H]12 | > 75 | > 75 | > 75 |
| CC1(C)CC[C@]23CC[C@]4(C)[C@H](CC[C@@H]5[C@@]6(C)CC[C@H](O[C@@H]7O[C@H](CO)[C@H](O)[C@H](O)[C@H]7O)C(C)(C)[C@@H]6CC[C@]54C)[C@H]2[C@@H]1OC3=O | > 75 | > 75 | > 75 |
| C[C@@H]1O[C@H](O[C@H]2CC[C@]3(C)[C@H]4CC[C@@H]5[C@H]6[C@@H]7OC(=O)[C@@]6(CCC7(C)C)CC[C@@]5(C)[C@]4(C)CC[C@H]3C2(C)C)[C@@H](O)[C@@H](O)[C@@H]1O | > 75 | > 75 | > 75 |
| CC1(C)CC[C@]23CC[C@]4(C)[C@H](CC[C@@H]5[C@@]6(C)CC[C@H](O[C@@H]7O[C@H](CO)[C@@H](O)[C@H](O)[C@H]7O)C(C)(C)[C@@H]6CC[C@]54C)[C@H]2[C@@H]1OC3 | 31 | 40 | 40 |
| CC1(C)CC[C@]23CC[C@]4(C)[C@H](CC[C@@H]5[C@@]6(C)CC[C@H](O[C@@H]7O[C@H](CO)[C@H](O)[C@H](O)[C@H]7O)C(C)(C)[C@@H]6CC[C@]54C)[C@H]2[C@@H]1OC3 | 30 | 40 | 30 |
| C=C(C)[C@@H]1CC[C@]2(C(=O)O)CC[C@]3(C)[C@H](CC[C@@H]4[C@@]5(C)CC[C@H](O[C@H]6O[C@H](CO)[C@@H](O)[C@H](O)[C@@H]6O)C(C)(C)[C@@H]5CC[C@]43C)[C@@H]12 | 34 | 15 | 13 |
| C=C(C)[C@@H]1CC[C@]2(C(=O)O)CC[C@]3(C)[C@H](CC[C@@H]4[C@@]5(C)CC[C@H](O[C@@H]6OC[C@@H](O)[C@H](O)[C@H]6O)C(C)(C)[C@@H]5CC[C@]43C)[C@@H]12 | 15 | 18 | 20 |
| CC1(C)CC[C@]23CC[C@]4(C)[C@H](CC[C@@H]5[C@@]6(C)CC[C@H](O[C@@H]7OC[C@@H](O)[C@H](O)[C@H]7O)C(C)(C)[C@@H]6CC[C@]54C)[C@H]2[C@@H]1OC3=O | > 75 | > 75 | > 75 |
| CC1(C)CC[C@]23CC[C@]4(C)[C@H](CC[C@@H]5[C@@]6(C)CC[C@H](O[C@H]7OC[C@H](O)[C@H](O)[C@H]7O)C(C)(C)[C@@H]6CC[C@]54C)[C@H]2[C@@H]1OC3 | > 75 | > 75 | > 75 |
| CC1(C)CC[C@]23CC[C@]4(C)[C@H](CC[C@@H]5[C@@]6(C)CC[C@H](O[C@H]7O[C@H](CO)[C@@H](O)[C@H](O)[C@@H]7O)C(C)(C)[C@@H]6CC[C@]54C)[C@H]2[C@@H]1OC3 | > 75 | > 75 | > 75 |
| CC1(C)CC[C@]23CC[C@]4(C)[C@H](CC[C@@H]5[C@@]6(C)CC[C@H](O[C@H]7OC[C@H](O)[C@H](O)[C@H]7O)C(C)(C)[C@@H]6CC[C@]54C)[C@H]2[C@@H]1OC3=O | > 75 | > 75 | > 75 |
| CC1(C)CC[C@]23CC[C@]4(C)[C@H](CC[C@@H]5[C@@]6(C)CC[C@H](O[C@@H]7OC[C@@H](O)[C@H](O)[C@H]7O)C(C)(C)[C@@H]6CC[C@]54C)[C@H]2[C@@H]1OC3 | > 75 | > 75 | > 75 |
| CC1(C)CC[C@]23CC[C@]4(C)[C@H](CC[C@@H]5[C@@]6(C)CC[C@H](O)C(C)(C)[C@@H]6CC[C@]54C)[C@H]2[C@H]1OC3=O | > 75 | > 75 | > 75 |
| CC1(C)CC[C@]23CC[C@]4(C)[C@H](CC[C@@H]5[C@@]6(C)CC[C@H](O)C(C)(C)[C@@H]6CC[C@]54C)[C@H]2[C@H]1OC3 [ALLOBETULIN] | > 75 | > 75 | > 75 |
